Data taken from ChEMBL document CHEMBL2390866, “Novel pyrimidoazepine analogs as serotonin 5-HT(2A) and 5-HT(2C) receptor ligands for the treatment of obesity” (Eur J Med Chem, 2013).
pEC50, pIC50: −log10 of the molar value.

Legend:
[1] = target: T1, 5-hydroxytryptamine receptor 2C (Homo sapiens, UniProt P28335); experiment: Displacement of [3H]-mesulergine from human recombinant 5HT-2C receptor expressed in CHOK1 cell membranes after 30 mins; set-up: species or system CHO-K1
T1 sequence (P28335 whole entry): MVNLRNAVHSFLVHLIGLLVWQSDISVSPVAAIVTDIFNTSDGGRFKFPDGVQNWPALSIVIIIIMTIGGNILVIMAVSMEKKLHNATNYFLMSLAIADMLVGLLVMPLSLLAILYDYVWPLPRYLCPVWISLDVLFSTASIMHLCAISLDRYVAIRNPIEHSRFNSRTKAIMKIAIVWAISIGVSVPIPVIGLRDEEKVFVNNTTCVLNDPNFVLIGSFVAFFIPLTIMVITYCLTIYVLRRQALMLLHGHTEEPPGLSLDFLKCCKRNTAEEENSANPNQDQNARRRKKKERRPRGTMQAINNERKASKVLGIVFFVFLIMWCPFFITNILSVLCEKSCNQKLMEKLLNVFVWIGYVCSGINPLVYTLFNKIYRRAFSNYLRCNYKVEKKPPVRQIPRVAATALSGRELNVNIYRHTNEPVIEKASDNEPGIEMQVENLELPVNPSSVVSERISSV
Outline: (§1)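 Frozen CHO-K1 membranes expressing recombinant human 5-HT2C incubated with 1 nM [3H]mesulergine in 50 mM Tris-HCl pH 7.4 containing 0.1% ascorbic acid and pargyline. Mianserin defined nonspecific binding.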

[2] = target: T2, 5-hydroxytryptamine receptor 2C (Homo sapiens) (UniProt P28335); experiment: Displacement of [3H]-mesulergine from human recombinant 5HT-2C receptor expressed in CHOK1 cell membranes at 10 uM after 30 mins relative to control; details: CHO-K1; outline: as §1
T2 sequence (whole entry): T1 sequence (P28335 whole entry)

[3] = target: T3, 5-hydroxytryptamine receptor 2A (Homo sapiens, UniProt P28223); experiment: Displacement of [3H]-ketanserin from human recombinant 5HT-2A receptor expressed in CHOK1 cell membranes after 60 mins; set-up: species or system CHO-K1
Outline: (§2)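 Buffer was 50 mM Tris-HCl pH 7.4 with 5 mM CaCl2 and 0.1% ascorbic acid. Test compound added at a range of concentrations.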

[4] = target: T3, 5-hydroxytryptamine receptor 2A; experiment: Displacement of [3H]-ketanserin from human recombinant 5HT-2A receptor expressed in CHOK1 cell membranes at 10 uM after 60 mins relative to control; details: CHO-K1; outline: as §2
[5] = target: T3, 5-hydroxytryptamine receptor 2A; experiment: Antagonist activity at serotonin-activated human recombinant 5HT-2A receptor expressed in HEK293 cells assessed as decrease in intracellular calcium level after 5 mins measured for 1 min by fluorescence assay; assay type: functional, cell-based; details: read-out: EC50 (the source's name)
Outline: (§3)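 Cells were washed with HBSS/20 mM HEPES, then loaded 50 min with Fluo-4 NW dye in HBSS with 2.5 mM probenecid. Compound was added for 5 min at 37 °C, then serotonin; fluorescence followed 1 min. Run in duplicate or quadruplicate, repeated several times; IC50 by nonlinear regression.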

Mus musculus [6] = experiment: Antiobesity activity in C57BL/6 mouse assessed as inhibition of food intake at 50 mg/kg, ip measured after 2 to 12 hrs relative to vehicle-treated control; assay type: functional; details: C57BL/6, ip, route intraperitoneal
Outline: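 Male mice were acclimated 1 week at 23 ± 3 °C and 50 ± 20% humidity, then fasted 24 h. They were dosed once intraperitoneally with vehicle or compound: 50 mg/kg in C57BL/6, or 12.5, 25 or 50 mg/kg in B6.V-Lep^ob/J. Food intake was measured at 2, 6 and 12 h versus vehicle control.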

Mus musculus [7] = experiment: Antiobesity activity in C57BL/6 mouse assessed as inhibition of body weight gain at 50 mg/kg, ip measured after 2 to 12 hrs relative to vehicle-treated control; assay type: functional; details: C57BL/6, ip, route intraperitoneal
[8] = target: T1, 5-hydroxytryptamine receptor 2C; experiment: Antagonist activity at serotonin-activated human recombinant 5HT-2C receptor expressed in HEK293 cells assessed as decrease in intracellular calcium level after 5 mins measured for 1 min by fluorescence assay; assay type: functional, cell-based; details: read-out: EC50 (the source's name)
Outline: as §3, with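 “Intracellular calcium read on HEK293 cells stably expressing human receptor, seeded 10,000 cells/well and grown 24 h at 37 °C, 5% CO2. Cells” for “Cells”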

[9] = target: T1, 5-hydroxytryptamine receptor 2C; experiment: Agonist activity at serotonin-activated human recombinant 5HT-2C receptor expressed in HEK293 cells assessed as increase in intracellular calcium level after 5 mins measured for 1 min by fluorescence assay; assay type: functional, cell-based

T3 sequence (P28223 whole entry): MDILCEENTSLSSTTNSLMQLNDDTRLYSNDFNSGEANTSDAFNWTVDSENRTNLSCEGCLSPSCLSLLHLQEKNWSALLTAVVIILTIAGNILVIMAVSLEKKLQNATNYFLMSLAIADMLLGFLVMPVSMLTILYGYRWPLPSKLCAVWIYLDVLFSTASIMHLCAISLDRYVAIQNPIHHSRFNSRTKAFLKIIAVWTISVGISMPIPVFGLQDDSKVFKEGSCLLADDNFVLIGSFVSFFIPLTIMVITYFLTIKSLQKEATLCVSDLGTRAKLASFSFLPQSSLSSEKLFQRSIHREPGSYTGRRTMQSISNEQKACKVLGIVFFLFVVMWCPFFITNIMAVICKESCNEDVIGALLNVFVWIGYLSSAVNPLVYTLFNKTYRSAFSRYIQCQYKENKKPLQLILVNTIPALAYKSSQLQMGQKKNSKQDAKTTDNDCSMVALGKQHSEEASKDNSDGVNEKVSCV

SMILES	pIC50 [1]	inhibition [2] [%]	pIC50 [3]	inhibition [4] [%]	pIC50 [5]	inhibition in vivo at 50 mg/kg (Mus musculus [6]) [%]	inhibition in vivo at 50 mg/kg (Mus musculus [7]) [%]	pIC50 [8]	pEC50 [9]
CCN(CC)c1nc(Nc2cccc(OC)c2)c2cn[nH]c2n1	5.27	61	5.68	87					
Fc1ccc(Nc2nc(N3CCN(Cc4ccccc4)CC3)nc3[nH]ncc23)cc1	6.08	96	7.28	100					
CN1CCc2nc(N3CCN(C)CC3)nc(Nc3ccc(F)cc3)c2CC1	6.11		6.16						
CN1CCN(c2nc(Nc3ccc(Cl)cc3)c3cn[nH]c3n2)CC1	7.53	100	7.54	100					
CCN(CC)c1nc(Nc2ccc(C)c(C)c2)c2cn[nH]c2n1	5.07	52	5.56	85					
COc1ccc(Nc2nc(Cc3ccccc3)nc3c2CCNCC3)cc1	6.57		7.24						
CNc1nc(N2CCN(C)CC2)nc2c1CCNCC2	< 5.00		< 5.00		5.92				
CCN(CC)c1nc(N2CCN(C)CC2)nc2c1CCNCC2	< 5.00		< 5.00		5.54	4.17	9.01		
COCCCNc1nc(Nc2ccc(F)cc2)c2cn[nH]c2n1	< 5.00	28	5.28	67					
Fc1ccc(Nc2nc(N3CCN(c4ccccc4)CC3)nc3[nH]ncc23)cc1	6.38	88	7.57	100					
CNc1nc(Nc2ccc(F)cc2)c2cn[nH]c2n1	5.11	51	< 5.00	49					
Fc1ccc(Nc2nc(NC3CCCC3)nc3[nH]ncc23)cc1	< 5.00	35	5.35	72					
C=CCNc1nc(Nc2ccc(F)cc2)c2cn[nH]c2n1	< 5.00	41	5.18	60					
OCCCNc1nc(Nc2ccc(F)cc2)c2cn[nH]c2n1	< 5.00	5	< 5.00	26					
Fc1ccc(Nc2nc(Cc3ccccc3)nc3c2CCNCC3)cc1	8.07		8.71					8.59	
CCNc1nc(Nc2ccccc2)c2cn[nH]c2n1	< 5.00	15	< 5.00	6					
COc1nc(N2CCN(C)CC2)nc2c1CCNCC2	< 5.00		< 5.00						
CN1CCN(c2nc3c(c(OCc4ccco4)n2)CCNCC3)CC1	5.90		5.58						
OCCN1CCN(c2nc(Nc3ccc(F)cc3)c3cn[nH]c3n2)CC1	6.31	97	6.79	100					
Fc1ccc(Nc2nc(N3CCCCC3)nc3[nH]ncc23)cc1	5.89	89	5.66	86					
CN1CCN(c2nc3c(c(N(C)C)n2)CCNCC3)CC1	< 5.00		< 5.00			12.5	12.2		5.92
COc1cccc(Nc2nc(N3CCN(c4ccc(F)cc4)CC3)nc3[nH]ncc23)c1	5.96	85	6.46	100					
CN1CCN(c2ncc3c(n2)CCNCC3)CC1	< 5.00		< 5.00						
CN1CCN(c2nc(Nc3ccccc3)c3cn[nH]c3n2)CC1	7.06	100	7.60	100					
